This passage reports yeast fitness results from the RNAGym collection of RNA variant scans (doi:10.1126/science.aae0568).

Fewer inactive variants are shown than the library holds.

B1: tRNA (parent)
chain: GUUCCGUUGGCGUAAUGGUAACGCGUCUCCCUCCUAAGGAGAAGACUGCGGGUUCGAGUCCCGUACGGAACG

The variants in the data set derive from B1. As to the kind of experiment: yeast fitness relative to wild type (ratio to wild type); higher = fitter; tRNA-Arg(CCU), competitive growth, 37 C, YPD. Put shortly:
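Start and end populations of a pooled competition were compared by 100-nucleotide paired-end sequencing of gene amplicons. The Saccharomyces cerevisiae strains carried tRNA-Arg(CCU) gene variants at the native genomic locus, synthesised with a 3% per-site mutation rate at 69 sites, and competed in YPD at 37°C for 24 hours in six parallel replicates. Darwinian fitness relative to wild type was based on the change in genotype frequencies. Genotypes required ≥ 100 starting reads, and estimates < 0.5 were set to 0.5.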
For the variant G18A A20U C60A, the yeast fitness was not above 0.5.
Take G18A A21C A43C G48A G52A G63A: the yeast fitness was not above 0.5.
In the case of G18C C24G A70G, the yeast fitness is not above 0.5.
Under G18C A21G U47A G67C stands 0.53; under G18C C30G U32C U53A, not above 0.5; under G18C A36G, 0.769.
For G18C A36U, the yeast fitness was found to be 0.551.
Turning to G18A U28C U47A, the yeast fitness is not above 0.5.
Under G17C U59G stands 0.674; under G17U A45U C55U A70C, not above 0.5; under G18C A36G A37C, not above 0.5.
For the variant G18A C34U A43C, the yeast fitness is not above 0.5.
Regarding G18A G23A G58C A70C, the yeast fitness was not above 0.5.
Under G18A C24U C29U C31U G39C stands not above 0.5.
For G18A C24A C31A G68U, the yeast fitness is not above 0.5.
As to G18C A70U, the yeast fitness was 0.737.
Under G18C A70G stands 0.588; under G18C C29G C31G A57C, 0.549.
Under G18A A21U G68A stands not above 0.5; under G18A A20U C22U U28A C33U G44C C60A, not above 0.5.
As to G18C C24U A40U C55U U59A, the yeast fitness came out at 0.501.
For G18C A21C C30G C46G, the yeast fitness was not above 0.5.
Under G17C U32G C34A A40U A43C stands not above 0.5.
Under G18C A37C C49G stands 0.663.
Consider G18A A42G G48C, for which the yeast fitness is not above 0.5.
With G18A U26G A40G U59G C62A the figure was not above 0.5; with G18A A37C A42C C55U, not above 0.5.
With G18C A21C A69U the figure was not above 0.5; with G18A C30U A57C, not above 0.5; with G18C C27A, 0.555.
G18C C27G: the yeast fitness worked out at 0.61.
For G18C C27U, the yeast fitness worked out at 0.71.
Under G18A C29G A37G G44C stands 0.598; under G18C C27U C55G, 0.67.
Under G18A C30U stands 0.709.
Under G18C A42C U54A stands not above 0.5; under G18A C27U C34G G48C C49U, not above 0.5.
Turning to G18A C61G, the yeast fitness amounted to 0.681.
With G18A C61U the figure was 0.696; with G18A G50C G58C C60U C66G, not above 0.5; with G18A C34U G67A, not above 0.5.
Under G18A C22G stands 0.856.
With G18A C22A the figure was 0.805.
Turning to G18A C29U C31A C55U G68C, the yeast fitness is not above 0.5.
Under G18C A40U A70G stands 0.632; under G18C C29U G39A C49U G56C, not above 0.5; under G18A C30G A37U C55G, not above 0.5.
Under G18A G25A C46U stands 0.508; under G18A C31A G56C A65C, not above 0.5.
With G18C C29U C34U G58C the figure was not above 0.5; with G18A U19A C27G G39C, not above 0.5.
Take G17C U53G: the yeast fitness is not above 0.5.
Consider G18A U32C A65G, for which the yeast fitness turned out to be 0.535.
With G18A U32A G44A A65C the figure was not above 0.5.
With G18C A21G C27A C30U G38A the figure was 0.547; with G18A G52C G67U A69U, not above 0.5.
As for G18A G25A C49U C62U, the yeast fitness is not above 0.5.
As to G18A C33U A42G, the yeast fitness was 0.54.
Turning to G18A C24G C49A, the yeast fitness is not above 0.5.
Under G18A U53A C66U stands not above 0.5; under G18A C27U, 0.712; under G18A C27G, not above 0.5.
Under G18C C29G A45G C66U A69C stands not above 0.5; under G18A A45U C55A, not above 0.5.
Consider G18A C34U G39C, for which the yeast fitness is not above 0.5.
Under G18A C22A C46G U53A C61G A70C stands 0.583.
With G18A G25C A69C the figure was 0.519.
Under G18A U19C C22U stands 0.641; under G18C A20G C29A G67A, not above 0.5.
As to G18A A37G G52C C61A, the yeast fitness was not above 0.5.
With G18C A45U G50C C55G U64C the figure was not above 0.5; with G17C U47A, 0.695; with G18A U26G C55U C60G, 0.512.
Turning to G18C C33A, the yeast fitness is 0.592.
With G18A A21U G48A the figure was 0.571; with G18A C31A G56C, not above 0.5.
Consider G17U A40C, for which the yeast fitness was 0.823.
With G18C A36G C61A, the yeast fitness was not above 0.5.
Under G18C C33A G39C G41C G44C stands not above 0.5.
With G18A G23A C33A A65C the figure was 0.624; with G18A C46U U59C C60A G68A, not above 0.5.
With G18A C29G A37G C60A C62G the figure was 0.728; with G18A G23C C29U C31G, not above 0.5.
Regarding G18A C30A G58A G68U, the yeast fitness is not above 0.5.
Under G18A C33G stands not above 0.5.
Regarding G18A C33U, the yeast fitness was not above 0.5.
Under G18A U19A G63A stands not above 0.5; under G18C C27U A69C, 0.502; under G18C C22G A69C, not above 0.5.
For G18C A21U C24U U28A, the yeast fitness is 0.629.
With G18C A21G C66A the figure was not above 0.5; with G18A A36G A42U A70C, 0.784.
Under G18A C34U A43C C46G stands not above 0.5.
With G18A A20U U59G the figure was not above 0.5.
With G18C C27A U28A A42U, the yeast fitness is not above 0.5.
For the variant G18A G58C A65U, the yeast fitness is not above 0.5.
As for G18C A43U, the yeast fitness amounted to 0.674.
Under G18A C62G stands 0.676; under G18A C62U, 0.712.
With G18A C34U U35C the figure was not above 0.5.
With G18A C29U U35C G52C the figure was not above 0.5; with G18A G39C, 0.757.
In the case of G18A C49A G63A, the yeast fitness was not above 0.5.
With G18A C30G A36C G44C the figure was not above 0.5.
Under G18C A36U C61A G63C stands not above 0.5; under G18C C22A A45C C46U A65C, not above 0.5; under G18C C30G, not above 0.5.
For the variant G18C C30A, the yeast fitness was 0.642.
Regarding G17U A37U A57C, the yeast fitness is not above 0.5.
G18C C27U G38A G39C: the yeast fitness was determined as 0.521.
As for G18C A21G A70C, the yeast fitness turned out to be 0.572.
Under G17U C27G C30U C60A stands not above 0.5.
With G18A G23C C30G A36U C60G, the yeast fitness is not above 0.5.
As for G18A U54A, the yeast fitness was 0.597.
Under G18A C33U U53A C55A stands 0.523; under G18A A20U C29G A37U G48A, not above 0.5; under G17U C24A C31U, not above 0.5.
With G18C C24G A36C G38C U47C G58C, the yeast fitness was not above 0.5.
Under G18A A20U C29G A37U C55A C66U stands not above 0.5; under G18A A40G A65G, not above 0.5.
With G17C U35C A37G G51C the figure was not above 0.5.
Under G18A C27G C49G C62G C66U A69C stands not above 0.5; under G18C C31G A42G, 0.505.
As to G18C C22A A65G, the yeast fitness was not above 0.5.
With G18A G50C the figure was 0.615; with G18A G51C G63A, not above 0.5.
With G18A A37U the figure was 0.6.
For G18A A37C, the yeast fitness was 0.727.
With G18A C33U A42G C60G C62G, the yeast fitness was not above 0.5.
Consider G18A C24G C27U C62U A70C, for which the yeast fitness is not above 0.5.
Turning to G18A G52A C55G, the yeast fitness turned out to be 0.571.
Under G18C C22U C29A A42G stands 0.541; under G18A G44A C62U, not above 0.5; under G18A C24U C30U C34U U54A, 0.531.
For the variant G18A G51A, the yeast fitness is 0.625.
Under G17U A21C G25C stands 0.541; under G18C C27G C46A G58A U59A, not above 0.5; under G18A C46A U64C, 0.535.
With G17U A37G A42U G48C C49U the figure was not above 0.5; with G18C C24A U32C, 0.55.
Under G18A U53G stands not above 0.5.
As for G18A C30A C34G, the yeast fitness is not above 0.5.
With G18C A45C A65U the figure was not above 0.5; with G18C C22G C55A A70U, not above 0.5.
With G18A A36C U64A the figure was 0.575; with G18A G44A U54C G58A G67U, not above 0.5.
Take G18C C22G G39A: the yeast fitness was not above 0.5.
With G18A C30U G41C G50A G67C the figure was 0.666; with G18C C29G U47C, not above 0.5.
As to G18A A45C C49U C62G C66U, the yeast fitness is not above 0.5.
As to G18A A21C A37C C66A, the yeast fitness stood at 0.695.
Under G18C A21U C30G A69C stands 0.555; under G18A C29U A45G A70G, not above 0.5; under G18A A37U C61U U64A, not above 0.5.
Turning to G18A G50C C55G, the yeast fitness is not above 0.5.
With G18C C24G C34U C49A the figure was not above 0.5.
With G18A G63A A69C the figure was 0.827; with G18C C24G C49G C61U, not above 0.5; with G18A G51C A65U, not above 0.5.
For G18A C60U A65G, the yeast fitness is not above 0.5.
Under G18A G50A C62G stands not above 0.5; under G18A C66U, 0.736.
Regarding G18A C66A, the yeast fitness was determined as 0.516.
Turning to G18A C46G A65U, the yeast fitness was determined as 0.697.
With G18C C30G U32C the figure was not above 0.5; with G18A G52A A65C, not above 0.5; with G18A C24U G58A, not above 0.5.
